Results from ChEMBL document CHEMBL3108689, “Stilbenes as κ-selective, non-nitrogenous opioid receptor antagonists” (J Nat Prod, 2014).

What was measured:
[1] = molecular target: Mu-type opioid receptor (Homo sapiens) (UniProt P35372); assay: Competitive antagonist activity against human Mu opioid receptor overexpressed in CHO cells assessed as inhibition of DAMGO-stimulated [35S]GTP-gamma-S binding by liquid scintillation counting; format: functional, cell-based
In short: (§1)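 CHO cells overexpressing human μ, δ or κ opioid receptor; membrane homogenates (20–40 μg protein) incubated 1 h at room temperature with 0.1 nM [35S]GTP-γ-S and 1 μM GDP in 50 mM HEPES pH 7.4, in duplicate. Agonist concentration–response curves run with or without one test-compound concentration (screen at 10 μM). Filtration, scintillation counting, normalized to basal; EC50 by four-parameter logistic; Ke = [L]/(DR − 1).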

[2] = molecular target: Delta-type opioid receptor (Homo sapiens) (UniProt P41143); assay: Competitive antagonist activity against human delta opioid receptor overexpressed in CHO cells assessed as inhibition of DPDPE-stimulated [35S]GTP-gamma-S binding by liquid scintillation counting; format: functional, cell-based; in short: as §1
[3] = molecular target: Kappa-type opioid receptor (Homo sapiens) (UniProt P41145); assay: Competitive antagonist activity against human kappa opioid receptor overexpressed in CHO cells assessed as inhibition of U69,593-stimulated [35S]GTP-gamma-S binding by liquid scintillation counting; format: functional, cell-based; in short: as §1
[4] = organism: Homo sapiens; assay: Selectivity ratio of Ke(app) for human delta opioid receptor to ratio of Ke(app) for human kappa opioid receptor
[5] = organism: Homo sapiens; assay: Selectivity ratio of Ke(app) for human Mu opioid receptor to ratio of Ke(app) for human kappa opioid receptor

Ke [1]	Ke [2]	Ke [3]	Ratio [4]	Ratio [5]	SMILES
> 10 µM	> 10 µM	> 10 µM	–	–	CC(C)=CCC/C(C)=C/Cc1c(O)cc(O)cc1/C=C/c1ccc(O)c(O)c1
> 10 µM	> 10 µM	0.15 µM	> 67	> 67	COc1cc(/C=C/c2cc(O)c(O)c(CC=C(C)C)c2)c(C/C=C(\C)CCC=C(C)C)c(OC)c1
0.57 µM	2.9 µM	0.2 µM	14.5	2.9	CC(C)=CCC/C(C)=C/Cc1c(O)cc(O)cc1/C=C/c1ccc(O)c(O)c1CC=C(C)C
> 10 µM	> 10 µM	> 10 µM	–	–	COc1cc(/C=C/c2ccc(O)c(O)c2)c(C/C=C(\C)CCC=C(C)C)c(OC)c1
> 10 µM	> 10 µM	> 10 µM	–	–	CC(C)=CCc1c(O)cc(/C=C/c2ccc(O)cc2)cc1O
> 10 µM	> 10 µM	> 10 µM	–	–	CC(C)=CCc1c(O)cc(/C=C/c2ccc(O)c(O)c2)cc1O
> 10 µM	> 10 µM	> 10 µM	–	–	COc1cc(/C=C/c2ccc(OC)c(O)c2CC=C(C)C)c(C/C=C(\C)CCC=C(C)C)c(OC)c1
3 µM	6 µM	9 µM	0.67	0.33	CC(C)=CCC/C(C)=C/CC/C(C)=C/Cc1c(O)cc(/C=C/c2ccc(O)cc2)cc1O
> 10 µM	> 10 µM	> 10 µM	–	–	COc1cc(/C=C/c2ccc(OC)c(OC)c2)c(C/C=C(\C)CCC=C(C)C)c(OC)c1
> 10 µM	> 10 µM	> 10 µM	–	–	CC(C)=CCC/C(C)=C/Cc1c(O)cc(/C=C/c2ccc(O)c(O)c2)cc1O
> 10 µM	> 10 µM	> 10 µM	–	–	COc1cc(/C=C/c2ccc(OC)c(OC)c2CC=C(C)C)c(C/C=C(\C)CCC=C(C)C)c(OC)c1
